Source: PubChem
This excerpt belongs to a sample that is enriched for hits.
TNAP act mid DEA – activators of human TNAP at intermediate phosphate acceptor; P05186; purified TNAP, CDP-star luminescence, 100 mM DEA, 30 min; stronger effect = higher value; scale: 0 levamisole-inhibited, 1 vehicle-only enzyme; activation factor at 20 µM; 64,000 tested, under 10 active; AID 813;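 active means activation factor of at least 2 at 20 µM, relative to controls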
Ecoli WT expand – blocks growth of wild type E. coli BW25113; OD600 absorbance; growth inhibition, % at 100 µM; AID 710; hit rate 0.15% among 98,000;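 active means growth inhibition above about 50% at one test dose, limit read from the data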;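 further: growth measured after 20 h incubation at 37 °C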
Ecoli tolC – growth inhibitors of E. coli BW25113 tolC mutant; OD615; growth inhibition, % at 10 µM (by protocol); hit rate 2.2% among 65,000;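 active means growth inhibition at or above a cutoff equal to the mean over every tested compound plus 3 SD, cut at about 60% in these data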;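 further: growth measured after 20 h incubation at 37 °C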
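Material: E. coli BW25113 ΔtolC::kan, tolC deletion mutant strain. Measure: percent growth inhibition. Schedule: 37 °C, 20 h exposure. Doses: single-point testing at 10 µM. Signal: A615 absorbance measurement. Buffer or medium: kanamycin-containing LB broth (50 µg/mL).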
WNV NS2B-NS3 inh – inhibitors of West Nile virus NS2B-NS3 protease; z-score (test concentration not listed); WNV NS2B-NS3 protease, fluorogenic substrate Ex360/Em465; stronger effect = lower value; hit rate 0.18% among 65,000; P06935; AID 577; in the data active means z-score below about -3
BAP1 block – inhibitors of human BAP1 deubiquitinase; recombinant BAP1, Ub-AMC hydrolysis fluorescence kinetic; stronger effect = lower value; Q92560; calls only at 20 µM; AID 436; hit rate 0.48% among 72,000;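 active means activity remaining at or below 50% of control, provided the compound also passes the data quality filters; inactive means the rest, including low values that fail the filters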;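 further: 100% = DMSO wells rate and 0% = substrate alone blank rate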
Target sequence (Q92560 whole entry, looked up): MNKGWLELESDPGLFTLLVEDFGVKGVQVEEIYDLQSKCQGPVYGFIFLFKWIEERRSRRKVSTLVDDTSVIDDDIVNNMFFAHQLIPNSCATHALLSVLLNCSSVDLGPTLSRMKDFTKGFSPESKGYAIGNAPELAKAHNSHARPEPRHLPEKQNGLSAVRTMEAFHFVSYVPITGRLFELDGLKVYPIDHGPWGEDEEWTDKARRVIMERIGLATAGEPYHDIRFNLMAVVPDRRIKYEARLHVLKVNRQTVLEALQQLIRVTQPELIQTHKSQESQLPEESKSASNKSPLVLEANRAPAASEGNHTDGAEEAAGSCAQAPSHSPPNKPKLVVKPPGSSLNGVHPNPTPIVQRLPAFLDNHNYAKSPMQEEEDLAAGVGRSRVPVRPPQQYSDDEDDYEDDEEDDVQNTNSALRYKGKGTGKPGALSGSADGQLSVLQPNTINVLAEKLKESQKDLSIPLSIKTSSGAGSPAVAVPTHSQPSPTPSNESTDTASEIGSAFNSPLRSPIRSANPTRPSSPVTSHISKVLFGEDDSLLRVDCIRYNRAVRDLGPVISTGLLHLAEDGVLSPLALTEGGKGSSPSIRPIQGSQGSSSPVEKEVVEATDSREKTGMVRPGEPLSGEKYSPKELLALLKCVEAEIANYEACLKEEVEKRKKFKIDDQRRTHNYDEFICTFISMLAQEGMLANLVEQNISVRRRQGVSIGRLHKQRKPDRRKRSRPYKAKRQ
* = called active by the depositor; i = inactive; x = no result given; + = active, no number.

SMILES	TNAP act mid DEA	Ecoli WT expand	Ecoli tolC	WNV NS2B-NS3 inh	BAP1 block
Oc1ccc(Cl)cc1-c1cc(-c2ccccc2)n[nH]1	0.8	1.0	100.0*	0.55	i
N#Cc1nc(-c2cccc3ccccc23)oc1NCCN1CCOCC1	0.9	8.0	27.6	1.36	x
O=C(Oc1ccc(Cl)cc1)c1cc2ccccc2o1	x	x	x	x	i
CC1=C(C(=O)OCCc2ccccc2)C(c2cccc(O)c2)C2=C(CCCC2=O)N1 (configuration not stated)	x	x	x	x	i
Cc1cc(C)c2c(c1)-c1cc(C)nn1C(c1ccc3c(c1)OCO3)N2 (configuration not stated)	1	-11.0	26.9	0.44	x
COc1ccc(S(=O)(=O)C(C#N)c2nc3ccccc3nc2N2CCCC(C)C2)cc1 (configuration not stated)	0.9	-5.0	68.1*	-0.02	i
O=C(c1cccs1)N(Cc1nc2sc3c(c2c(=O)[nH]1)CCCC3)C1CCCC1	1	-9.0	89.5*	0.54	i
Cc1nn(Cc2ccccc2)c(C)c1C(=O)OCC(=O)c1cc(C)n(C2CC2)c1C	0.9	-6.0	65.3*	1.61	x
O=C(Nc1ccc(Cl)c(Cl)c1)Oc1ccc(NC(=O)c2ccco2)cc1	x	25.0	x	x	x
O=S(=O)(c1cc(Cl)ccc1Br)N1CCCCC1	0.9	2.0	17.2	-0.61	i
O=C(Nc1nnc(C2CC2)s1)c1cc(-c2ccccc2)nn1-c1ccccc1	0.8	-11.0	66.6*	0.8	x
COc1ccc(-c2nnc(NC(=O)c3ccc(S(=O)(=O)N4COCC4(C)C)cc3)o2)cc1	0.9	-16.0	99.7*	2.15	i
CCCCC(=O)Nc1ccc(C(=O)NN2C(=O)c3ccccc3C2=O)cc1	x	-5.0	x	x	x
CCOc1ccc(N(CC(=O)Nc2cccc(OC)c2)S(=O)(=O)c2c(C)noc2C)cc1	0.8	-21.0	70.1*	-0.02	i
CCOC(=O)Cc1csc(NC(=O)c2cc3c(s2)CCCC3)n1	x	-5.0	x	x	x
O=c1c2c(nc3n1CCCCC3)-c1ccccc1CC21CCCC1	0.9	-6.0	90.6*	1.05	i
CC(C)[C@@H]1NC(=O)[C@H](CCCCN)NC(=O)[C@@H](Cc2c[nH]c3ccccc23)NC(=O)[C@H](Cc2ccc(O)cc2)NC(=O)[C@H](C)N(C)C(=O)[C@H](Cc2ccccc2)NC1=O	x	x	x	x	i
CCCCOc1ccc(S(=O)(=O)n2c(C)nc3ccccc32)cc1	0.9	5.0	94.2*	0.14	i
Cc1ccc(NC(=O)N(CC(C)C)CC(C)C)cc1	x	x	x	x	i
COc1ccc(Cc2nnc(N)s2)cc1	x	1.0	x	x	x
O=C(c1ccc(COc2c(F)c(F)cc(F)c2F)o1)N1CCN(c2ccc(Cl)cc2)CC1	1	-7.0	62.2*	0.74	x
Cc1csc(NC(=O)C2CCCN(S(=O)(=O)c3ccc(Br)s3)C2)n1 (configuration not stated)	0.9	-3.0	71.0*	0.5	i
Fc1ccc(CSc2nsc(SCc3ccc(F)cc3)n2)cc1	x	7.0	x	x	x
Cc1ccc2oc(C(Cl)(Cl)Cl)cc(=O)c2c1	x	8.0	x	x	x
CCOC(=O)CSC1=C(C#N)C(c2ccccc2OCC)C(C(=O)OCC)C(=O)N1 (configuration not stated)	0.9	5.0	17.9	-0.57	i
SMILES	TNAP act mid DEA	Ecoli WT expand	Ecoli tolC	WNV NS2B-NS3 inh	BAP1 block
COC(=O)CNC(=O)CN1C(=O)N(c2ccc(Cl)cc2)C(N(O)C(=O)Nc2ccc(Cl)cc2)C1(C)C (configuration not stated)	x	14.0	x	x	x
Cc1cc(C)n(-c2nc3ccccc3nc2N2CCCCCC2)n1	1	4.0	74.0*	-1	i
COc1ccc(N2C3=C(C(=O)CC(C)(C)C3)C(c3ccccc3)C3=C2c2ccccc2C3=O)cc1 (configuration not stated)	x	x	x	x	i
COc1ccc(-n2c(COc3ccccc3)nnc2SCc2ccc(C#N)cc2)cc1	0.9	-29.0	63.4*	-0.54	i
Fc1cccc(-c2cc3nc4c(c(N5CCOCC5)n3n2)CCCC4)c1	0.9	-7.0	100.0*	-0.97	i
O=C(Nc1nnc(-c2ccc3c(c2)CCCC3)o1)c1ccccc1Cl	0.8	6.0	97.6*	-1.09	i
N#Cc1nc(Cc2ccccc2)oc1NCc1ccccc1Cl	0.8	30.0	92.6*	-0.15	i
COc1ccc2nc(NC(=O)C3COc4ccccc4O3)sc2c1 (configuration not stated)	1	-9.0	93.0*	0.99	i
COc1ccc2[nH]c3c(=O)n(CCCCC(=O)NCCN4CCCC4)c(=S)[nH]c3c2c1	0.9	2.0	60.6*	-0.25	i
O=C(NCc1cccs1)Nc1ccc2c(c1)OCO2	1	6.0	-3.8	2.06	i
CCN(c1ccccc1)S(=O)(=O)c1ccc(C(=O)Nc2nnc(COC)o2)cc1	0.9	11.0	95.3*	0.42	i
COc1cc(C(=O)Nc2nc(-c3cccs3)cs2)cc(OC)c1OC	0.9	0.0	69.1*	-0.75	i
CC(C)N1CCC2(CC1)N=C(c1ccc3c(c1)OCO3)CC(c1cc(Cl)ccc1O)N2 (configuration not stated)	0.9	29.0	100.0*	-0.18	i
Cc1[nH]c(-c2ccc3c(c2)OCO3)nc1C(=O)O	x	-14.0	x	x	x
O=C(Nc1ccc(S(=O)(=O)N2CCCc3ccccc32)cc1)C1CCCO1 (configuration not stated)	0.9	-11.0	67.6*	-0.12	i
COc1ccccc1OCC(=O)N(Cc1nc(-c2ccccc2)no1)C1CCCCC1	1	-16.0	61.7*	0.45	i
C=CCNC(=S)NNC(=O)c1ccc(OCC)cc1	x	3.0	x	x	x
CC(C)N(Cc1ccccc1)C(=O)COC(=O)c1ccc2c(c1)OCCO2	0.9	-2.0	11.6	0.49	i
CCC(C)(C)n1nnnc1CN(Cc1ccc(Cl)cc1)Cc1ccco1	0.9	3.0	81.4*	-0.78	i
O=C1c2[nH]nc(-c3ccccc3O)c2C(c2ccc(F)cc2)N1Cc1ccco1 (configuration not stated)	1.3	0.0	100.0*	1.17	i
O=C(Cn1c2c(c(-c3ccccc3)cc1=O)CCCC2)N1CCCCCC1	0.9	x	100.0*	1.67	i
O=C(O)CCC(=O)N1CCc2cc(S(=O)(=O)N3CCC(Cc4ccccc4)CC3)ccc21	1	-12.0	100.0*	-1.46	i
O=S(=O)(Nc1ccc(S(=O)(=O)N2CCCCC2)cc1)c1ccc(Br)s1	1	0.0	84.5*	-1.11	i
COc1cccc2sc(Nc3nc(-c4ccccn4)cs3)nc12	1.1	-1.0	97.9*	1.48	i
O=C(CCc1ccccc1)NNC(=S)NC(=O)c1ccccc1	x	63.0*	x	x	x
SMILES	TNAP act mid DEA	Ecoli WT expand	Ecoli tolC	WNV NS2B-NS3 inh	BAP1 block
COC(=O)c1ccc(CSc2nc3ccccc3[nH]2)o1	x	14.0	x	x	x
CCOC(=O)Cc1csc(NC(=O)CCc2ccc(S(=O)(=O)N3CCOCC3)cc2)n1	1	-5.0	17.1	-0.83	i
Cc1ccc2cc(C(c3nnnn3CC3CCCO3)N3CCc4ccccc4C3)c(=O)[nH]c2c1 (configuration not stated)	0.8	12.0	14.1	0.00525	i
Cc1ccc(Cl)cc1NC(=O)CSC(N)=O	x	-6.0	x	x	x
Cc1cccc(C)c1OCCCCc1c(C)n[nH]c1C	1.1	5.0	49.3	1.71	i
COc1ccc(OC/C(O)=C(\C#N)c2nc3ccccc3[nH]2)cc1	x	-4.0	x	x	x
